Sampled rows, rich in hits. Any-hit rate of the full collection: about 2.3%.
TWEAK Fn14 block: inhibitors of TWEAK-Fn14 interaction signaling | AID 1159606 | actives 2% (n = 360,000) | inhibition, % at 10 µM | TWEAK-stimulated Fn14 reporter cells, luciferase luminescence, 8 h; in the data active = inhibition above about 50%
EWS-Fli inh: EWS/Fli transcriptional activity inhibition | actives 0.67% (n = 350,000) | A673 NR0B1-luciferase reporter, viability-normalised | inhibition, % at 12.6 µM;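 active = mean inhibition of at least 50% after viability correction, with every replicate also passing that limit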;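 also: firefly luciferase signal divided by Alamar Blue viability fluorescence both relative to DMSO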
XiGFP reactiv: activators of X-chromosome reactivation in mouse fibroblasts; AID 743238; XiGFP mouse fibroblasts, % GFP-positive cells imaging, 3 d; cells co-treated with 5-aza-dC sensitizer; scaled so ellipticine positive control = 100%; activation, % at 7.58 µM; actives 0.055% (n = 360,000);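 active = mean normalized replicate activation at least 10% and every replicate at or above 10%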;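 also: 0% = median of on-plate neutral control wells and 100% = ellipticine 6 µM median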
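Material: SV40-immortalized XiGFP fibroblast cells, line 68-5-11 | Buffer or medium: DMEM containing 5-aza-dC | Dosing: One concentration, pinned | Times: 3 d treatment, 15 min room-temperature fixation | Controls: Ellipticine 6 µM positive control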
FN deposition inh: fibronectin deposition inhibition. AH1F fibroblasts, Alexa488-fibronectin deposition fluorescence, overnight. actives 0.086% (n = 350,000). inhibition, % at 12.6 µM;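 active = mean inhibition across replicates of 30% or more, regardless of how many single replicates reach that level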;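 also: positive control wells lacked labelled fibronectin entirely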
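Material: AH1F fibroblast monolayer depositing Alexa488-labelled fibronectin into matrix | Input: 10000 AH1F cells/well | Medium: DMEM plus 2% serum, read in PBS | Reagent: Alexa488-fibronectin, 24 nM final in well | Compound dosing: One dose per compound, pinned | Schedule: 1 h adhesion, overnight exposure | Measured by: Fluorescence at 485 nm excitation, 525 nm emission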
TROY signal inh: TROY signaling inhibition; Q293 LMP1-TROYcd NF-kB luciferase reporter, 4 h; inhibition, % at 10 µM; actives 0.98% (n = 360,000); AID 1347056;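 active = compounds whose plate-normalised and pattern-corrected inhibition of the luciferase reporter signal at the single screening dose is 50% or more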
LGR2 inh: inhibitors of bursicon-induced Drosophila LGR2 receptor cAMP signaling; inhibition, % at 9.99 µM; HEK293 LGR2, CRE-luciferase, bursicon-stimulated, 4 h; actives 0.35% (n = 380,000);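 active = drop in luminescence signal, shown as inhibition above about 50% in the replicate tests, limit read from the data, passing the limit was not always enough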;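 also: agonist challenge used bursicon conditioned medium at about half maximal strength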
Numbers without * were called inactive; ? = inconclusive; . = no result given.

SMILES	TWEAK Fn14 block	EWS-Fli inh	XiGFP reactiv	FN deposition inh	TROY signal inh	LGR2 inh
COc1ccc(NC(=O)/C(C#N)=C\c2cc(C)n(-c3ccc4c(c3)OCO4)c2C)cc1	51.4*	20.1	0.3	-13.2	20.9	8.7
CCCNC(=O)NC[C@@H]1CC[C@H]2[C@H](CN2C(=O)C2CCOCC2)O1	.	17.2	.	.	.	.
Cc1ccc([N+](=O)[O-])cc1NC(=O)c1ccc2c(c1)OCO2	-6.8	-12.3	0.2	-4.8	-1.9	-10.2
CN(C)CC(=O)N[C@@H]1CC[C@@H](CC(=O)NCc2ccccc2F)O[C@@H]1CO	.	-33.6	-0.3	.	.	-0.4
Cc1c(-c2ccccc2)oc2c(C(=O)N3CCN(c4ccccc4F)CC3)cccc2c1=O	54.1*	.	.	-9.6	17.6	-8.9
CCOc1ccc(N2C(=O)CS(=O)(=O)C2c2ccccc2)cc1 (stereo unspecified)	.	-6.0	.	.	.	.
C[n+]1c2cc(N)ccc2cc2ccc(N)cc21	-28.4	61.7*	52.8*	-87.8	-50.2	0.3
Cc1ccc(S(=O)(=O)NC23CC4CC(CC(C4)C2)C3)cc1	-4.3	5.7	0.0	6.8	13.2	8.8
O=C1C(C=Nc2ccccc2O)=C(O)c2ccccc21	43.6	-65.7	.	.	8.3	64.8*
Nc1ccc2cc3[nH]c4cc(N)ccc4c3nc2c1	-31.8	42.1	62.8*	-425.1	-36.9	.
Cc1cc(C(=O)Nc2cccc3c2O[C@H](CN(C)S(C)(=O)=O)[C@H](C)CN([C@@H](C)CO)C3=O)n(C)n1	.	5.5	-0.1	.	.	-10.3
COc1ccccc1-c1nnc2sc(-c3ccc(N(C)C)cc3)nn12	23.0	60.4*	0.3	-2.8	23.8	-5.9
C=C1C(=O)[C@]23C[C@H]1CCC2[C@@]1(C)C(C[C@@H]3O)[C@](C)(C(=O)O)C[C@H](O)[C@@H]1O (stereo partly specified)	-9.3	2.3	0.0	7.1	-29.0	7.8
CCn1c(SCC(=O)N/N=C/c2ccc(C)o2)nnc1-c1ccc(C(C)(C)C)cc1	27.4	.	-0.1	-3.6	3.2	-2.1
CN(N)c1ccc2c(C(F)(F)F)cc(C(F)(F)F)nc2n1	-33.5	3.8	0.0	-4.0	1.4	-21.7
Cc1cc(NC(=O)C(C)C)ncc1NC(=O)c1cccc(F)c1	-9.2	.	.	.	2.1	.
Cc1noc(C)c1S(=O)(=O)Nc1ccc2c(c1)C(=O)N([C@H](C)CO)C[C@@H](C)[C@@H](CN(C)C(=O)Nc1ccc(F)cc1)OCCCC[C@@H](C)O2	.	-2.9	0.0	-3.3	.	4.0
C[C@@H]1CN([C@@H](C)CO)C(=O)Cc2cc(NC(=O)Nc3ccccc3)ccc2O[C@H]1CN(C)S(C)(=O)=O	.	14.2	0.1	.	.	3.0
O=S(=O)(c1ccccc1)N1CCN(Cc2ccccc2)CC1	-2.2	0.8	0.0	1.7	18.9	-5.2
COCCCn1nnnc1SCC(=O)Nc1nc2ccccc2s1	2.2	1.1	-0.1	1.9	81.3*	1.7
COc1ccc(CN(C)C[C@H]2Oc3ccc(NC(=O)Cc4ccccc4)cc3CC(=O)N([C@H](C)CO)C[C@@H]2C)cc1	.	-5.8	-0.9	.	.	-7.4
O=C(O)c1ccc(N/N=C/C=C/c2ccccc2)cc1	63.1*	-25.0	0.3	3.3	-50.6	-42.5
CCC(=NCc1ccco1)c1c(C(F)(F)F)[nH]n(-c2nc3ccccc3s2)c1=O	87.0*	.	.	-2.8	-28.7	.
C[C@@H]1CCCCO[C@H](CN(C)C(=O)Nc2ccc3c(c2)OCO3)[C@H](C)CN([C@@H](C)CO)C(=O)c2cc(NC(=O)Nc3cccc4ccccc34)ccc2O1	.	10.8	0.3	-15.4	.	1.0
Cc1cc(O)c2c(c1O)C(=O)[C@]13C(=C2O)C(=O)[C@@H]2[C@@H](O)[C@H]1[C@@H]1[C@H](O)[C@H]3C(=O)C3=C(O)c4c(O)cc(C)c(O)c4C(=O)[C@]312	65.0*	.	.	.	28.5	.
SMILES	TWEAK Fn14 block	EWS-Fli inh	XiGFP reactiv	FN deposition inh	TROY signal inh	LGR2 inh
CCCn1c(=S)[nH]c2sc3c(c2c1=O)CCCC3	23.7	13.8	0.5	2.5	0.0	-3.1
O=C(c1cc(-c2ccc(Cl)cc2Cl)on1)N1CCOCC1	70.8*	31.2	.	.	31.1	?
CCC(=O)OCC(=O)N=c1sccn1Cc1ccccc1Cl	-1.9	4.9	0.3	-2.1	-9.1	-3.4
CC(C)NC(=O)N(C)C[C@H]1OCCCC[C@H](C)Oc2ccc(NS(=O)(=O)c3cccs3)cc2C(=O)N([C@@H](C)CO)C[C@H]1C	.	-6.6	0.3	-5.9	.	-3.0
O=C(Nc1ccc(CN2CCOCC2)cc1)c1ccc(Br)o1	2.9	-91.2	0.0	1.8	-48.9	-30.6
COc1ccccc1S(=O)(=O)Nc1ccc2c(c1)OC[C@@H](C)NC[C@H](C)[C@@H](OC)CN(C)C2=O	.	5.0	-0.1	5.1	.	-10.7
COc1cc(/C=C2\COC/C(=C\c3ccc(O)c(OC)c3)C2=O)ccc1O	-12.0	77.1*	0.3	0.9	48.7	.
Cc1ccc(-c2ccc3c(c2)O[C@H](CN(C)Cc2ccncc2)[C@@H](C)CN([C@H](C)CO)S3(=O)=O)cc1	.	72.0*	1.7	28.8	.	-6.1
N#CC(C#N)=Cc1cc2ccccc2nc1N1CCOCC1	34.9	-6.1	0.0	.	27.9	16.5
CCOC(=O)C1=C(c2ccccc2)NC(SCC(=O)Nc2ccccc2C)=C(C#N)C1c1ccco1 (stereo unspecified)	51.4*	.	.	-2.6	8.1	.
NC(=S)n1[nH]c(-c2ccc([N+](=O)[O-])cc2)c(N=Nc2ccc(Cl)cc2)c1=O	54.5*	.	.	.	53.0*	.
C[C@@H](CO)NC(=O)c1ccc2c3n(nc2c1)-c1ccccc1CO3	52.5*	8.8	0.0	1.7	28.4	?
Cc1nc(/C=C/c2ccccc2)[nH]c(=O)c1-c1ccccc1	64.1*	.	.	.	-5.1	-17.7
O=C(CCCc1ccccn1)c1ccccc1	83.6*	30.4	0.1	0.2	43.2	44.3
O=S1(=O)CC(c2ccccc2)=NN=C(c2ccccc2)C1	88.6*	38.7	0.3	-6.0	38.4	-79.2
c1ccc(CCNc2nc(-c3ccccn3)nc3ccccc23)cc1	10.8	8.4	25.5*	10.7	6.9	29.4
COc1ccc(N(CC(=O)NCCSc2ccccn2)S(C)(=O)=O)cc1	-0.7	.	.	.	4.6	-8.1
CCNC(=O)Nc1ccc2c(c1)C(=O)N(C)[C@@H]1CC[C@H](CC(=O)N[C@@H](C)c3ccccc3)O[C@H]1CO2	.	-11.2	0.6	-10.8	.	-12.3
